ChEMBL document CHEMBL1806434, “Acyclic nucleoside phosphonates with a branched 2-(2-phosphonoethoxy)ethyl chain: efficient synthesis and antiviral activity” (Bioorg Med Chem, 2011)
Active and inactive are the calls of the source. No cut-off for these calls is given here.

Experiments:
Human alphaherpesvirus 3 [1] = test: Antiviral activity against Varicella-zoster virus YS expressing thymidine kinase assessed as reduction of virus induced cytopathicity by cell based assay; type: functional, organism-based
Human alphaherpesvirus 3 [2] = test: Antiviral activity against Varicella-zoster virus strain OKA expressing thymidine kinase assessed as reduction of virus induced cytopathicity by cell based assay; type: functional; conditions: for Activity: strain Oka vaccine; for EC50: Human alphaherpesvirus 3, strain Oka vaccine
Procedure, shortened: (§1)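 Confluent cell monolayers infected with 100 CCID50 virus, or 20 PFU for plaque assays, then incubated with serial compound dilutions. Host cells listed for the non-HIV panel are HEL fibroblasts, Vero, HeLa, CRFK or MDCK. Cytopathicity is scored, or plaques counted for VZV, once infected untreated controls reach full CPE.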

Human alphaherpesvirus 3 [3] = test: Antiviral activity against thymidine kinase-deficient Varicella-zoster virus 07/1 assessed as reduction of virus induced cytopathicity by cell based assay; type: functional, organism-based; conditions: for EC50: Human alphaherpesvirus 3, 07/1; procedure, shortened: as §1
Human alphaherpesvirus 3 [4] = test: Antiviral activity against thymidine kinase-deficient Varicella-zoster virus YS/R assessed as reduction of virus induced cytopathicity by cell based assay; type: functional, organism-based
Human alphaherpesvirus 1 [5] = test: Antiviral activity against Herpes simplex virus 1 strain KOS assessed as reduction of virus induced cytopathicity by cell based assay; type: functional, organism-based; conditions: for EC50: Human alphaherpesvirus 1, KOS; procedure, shortened: as §1
Human alphaherpesvirus 2 = test: Antiviral activity against Herpes simplex virus 2 strain G assessed as reduction of virus induced cytopathicity by cell based assay; type: functional, organism-based; conditions: for EC50: Human alphaherpesvirus 2, strain G; procedure, shortened: as §1
Human alphaherpesvirus 1 [6] = test: Antiviral activity against thymidine kinase-deficient acyclovir-resistant Herpes simplex virus 1 strain KOS assessed as reduction of virus induced cytopathicity by cell based assay; type: functional, organism-based; conditions: for EC50: Human alphaherpesvirus 1, KOS; procedure, shortened: as §1
Human betaherpesvirus 5 [7] = test: Antiviral activity against Human cytomegalovirus strain AD169 assessed as reduction of virus induced cytopathicity by cell based assay; type: functional, organism-based; procedure, shortened: as §1
Human betaherpesvirus 5 [8] = test: Antiviral activity against Human cytomegalovirus Davis assessed as reduction of virus induced cytopathicity by cell based assay; type: functional, organism-based; conditions: for EC50: Human betaherpesvirus 5, Davis; procedure, shortened: as §1
Vaccinia virus = test: Antiviral activity against Vaccinia virus Lederle assessed as reduction of virus induced cytopathicity by cell based assay; type: functional, organism-based; conditions: Orthopoxvirus vaccinia; procedure, shortened: as §1
[9] = tested on: Vesicular stomatitis virus; test: Antiviral activity against Vesicular stomatitis virus assessed as reduction of virus induced cytopathicity by cell based assay; type: functional, organism-based; procedure, shortened: as §1
Coxsackievirus B4 = test: Antiviral activity against Coxsackievirus B4 assessed as reduction of virus induced cytopathicity by cell based assay; type: functional, organism-based
Procedure, shortened: (§2)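 Confluent cell monolayers in 96-well plates (HEL, Vero, HeLa, CRFK or MDCK; the cell type per virus is not specified) infected with 100 CCID50 virus or 20 PFU and incubated with serial compound dilutions. Cytopathicity scored once it was complete in untreated infected controls.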

[10] = tested on: Respiratory syncytial virus; test: Antiviral activity against Respiratory syncytial virus Long assessed as reduction of virus induced cytopathicity by cell based assay; type: functional, organism-based; procedure, shortened: as §2
Human respirovirus 3 = test: Antiviral activity against Human parainfluenza virus 3 assessed as reduction of virus induced cytopathicity by cell based assay; type: functional, organism-based; procedure, shortened: as §2
[11] = tested on: Mammalian orthoreovirus 1; test: Antiviral activity against Reovirus-1 assessed as reduction of virus induced cytopathicity by cell based assay; type: functional, organism-based; procedure, shortened: as §2
Sindbis virus = test: Antiviral activity against Sindbis virus assessed as reduction of virus induced cytopathicity by cell based assay; type: functional, organism-based; procedure, shortened: as §2
Punta Toro virus = test: Antiviral activity against Punta Toro virus assessed as reduction of virus induced cytopathicity by cell based assay; type: functional, organism-based; procedure, shortened: as §2
[12] = Cytotoxicity against human HEL cells assessed as alteration of cell morphology after 3 days by microscopic analysis; type: cell-based
Procedure, shortened: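 MCC taken as the lowest compound concentration producing microscopically detectable alteration of HEL fibroblast morphology.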

HEL = test: Cytotoxicity against human HEL cells after 3 days by coulter counter; type: cell-based; conditions: 72 h
Procedure, shortened: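 HEL cells seeded at 5 × 10^3 cells/well and allowed to proliferate for 24 h, then exposed to a range of compound concentrations for 3 days at 37 °C. Cells counted with a Coulter counter.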

With Nc1ncnc2c1ncn2CCOC(CO)CP(=O)(O)O (configuration not stated) the Activity (Human alphaherpesvirus 3 [1]) was “inactive”, the Activity (Human alphaherpesvirus 3 [2]) was “inactive” and the Activity (Human alphaherpesvirus 3 [3]) was “inactive”. The Activity (Human alphaherpesvirus 3 [4]) was “inactive”, the Activity (Human alphaherpesvirus 1 [5]) was “inactive” and the Activity (Human alphaherpesvirus 2) was “inactive”. The Activity (Human alphaherpesvirus 1 [6]) was “inactive”, the Activity (Human betaherpesvirus 5 [7]) was “inactive” and the Activity (Human betaherpesvirus 5 [8]) was “inactive”. For the same compound, the Activity (Vaccinia virus) was “inactive”, the Activity [9] was “inactive” and the Activity (Coxsackievirus B4) was “inactive”. The Activity [10] was “inactive”, the Activity (Human respirovirus 3) was “inactive” and the Activity [11] was “inactive”. The Activity (Sindbis virus) was “inactive” and the Activity (Punta Toro virus) was “inactive”.
With CC(CP(=O)(O)O)OCCn1cnc2c(N)nc(N)nc21 (configuration not stated) the Activity (Human alphaherpesvirus 3 [1]) was “inactive”, the Activity (Human alphaherpesvirus 3 [2]) was “inactive” and the Activity (Human alphaherpesvirus 3 [3]) was “inactive”. For the same compound, the Activity (Human alphaherpesvirus 3 [4]) was “inactive”, the Activity (Human alphaherpesvirus 1 [5]) was “inactive” and the Activity (Human alphaherpesvirus 2) was “inactive”. For the same compound, the Activity (Human alphaherpesvirus 1 [6]) was “inactive”, the Activity (Human betaherpesvirus 5 [7]) was “inactive” and the Activity (Human betaherpesvirus 5 [8]) was “inactive”. The Activity (Vaccinia virus) was “inactive”, the Activity [9] was “inactive” and the Activity (Coxsackievirus B4) was “inactive”. For the same compound, the Activity [10] was “inactive”, the Activity (Human respirovirus 3) was “inactive” and the Activity [11] was “inactive”. For the same compound, the Activity (Sindbis virus) was “inactive” and the Activity (Punta Toro virus) was “inactive”.
Compound Nc1nc2c(ncn2COCCO)c(=O)[nH]1 [ACYCLOVIR] has an EC50 (Human alphaherpesvirus 1 [5]) of 0.3 µM, an EC50 (Human alphaherpesvirus 1 [6]) of 7.3 µM and an EC50 (Vaccinia virus) of over 250 µM. It also gave an MCC at 72 h [12] of over 444 µM and a CC50 (HEL) of 1340 µM.
With Cc1cn(CCOC(CO)CP(=O)(O)O)c(=O)[nH]c1=O (configuration not stated) the Activity (Human alphaherpesvirus 3 [1]) was “inactive”, the Activity (Human alphaherpesvirus 3 [2]) was “inactive” and the Activity (Human alphaherpesvirus 3 [3]) was “inactive”. The Activity (Human alphaherpesvirus 3 [4]) was “inactive”, the Activity (Human alphaherpesvirus 1 [5]) was “inactive” and the Activity (Human alphaherpesvirus 2) was “inactive”. The Activity (Human alphaherpesvirus 1 [6]) was “inactive”, the Activity (Human betaherpesvirus 5 [7]) was “inactive” and the Activity (Human betaherpesvirus 5 [8]) was “inactive”. The Activity (Vaccinia virus) was “inactive”, the Activity [9] was “inactive” and the Activity (Coxsackievirus B4) was “inactive”. The Activity [10] was “inactive”, the Activity (Human respirovirus 3) was “inactive” and the Activity [11] was “inactive”. For the same compound, the Activity (Sindbis virus) was “inactive” and the Activity (Punta Toro virus) was “inactive”.
In the case of O=c1[nH]cnc2c1ncn2CCOC(CO)CP(=O)(O)O (configuration not stated), the EC50 (Human alphaherpesvirus 3 [2]) is reported as 88 µM, the EC50 (Human alphaherpesvirus 3 [3]) is reported as 197 µM and the EC50 (Human alphaherpesvirus 1 [5]) is reported as 208 µM. The EC50 (Human alphaherpesvirus 2) was 315 µM, the EC50 (Human alphaherpesvirus 1 [6]) was over 315 µM and the EC50 (Human betaherpesvirus 5 [8]) was over 315 µM. For the same compound, the EC50 (Vaccinia virus) was over 315 µM, the MCC at 72 h [12] was over 315 µM and the CC50 (HEL) was over 315 µM. For the same compound, the Activity [9] was “inactive”, the Activity (Coxsackievirus B4) was “inactive” and the Activity [10] was “inactive”. The Activity (Human respirovirus 3) was “inactive”, the Activity [11] was “inactive” and the Activity (Sindbis virus) was “inactive”. The Activity (Punta Toro virus) was “inactive”.
In the case of O=c1ccn(CCOC(CO)CP(=O)(O)O)c(=O)[nH]1 (configuration not stated), the Activity (Human alphaherpesvirus 3 [1]) is reported as “inactive”, the Activity (Human alphaherpesvirus 3 [2]) is reported as “inactive” and the Activity (Human alphaherpesvirus 3 [3]) is reported as “inactive”. For the same compound, the Activity (Human alphaherpesvirus 3 [4]) was “inactive”, the Activity (Human alphaherpesvirus 1 [5]) was “inactive” and the Activity (Human alphaherpesvirus 2) was “inactive”. The Activity (Human alphaherpesvirus 1 [6]) was “inactive”, the Activity (Human betaherpesvirus 5 [7]) was “inactive” and the Activity (Human betaherpesvirus 5 [8]) was “inactive”. For the same compound, the Activity (Vaccinia virus) was “inactive”, the Activity [9] was “inactive” and the Activity (Coxsackievirus B4) was “inactive”. For the same compound, the Activity [10] was “inactive”, the Activity (Human respirovirus 3) was “inactive” and the Activity [11] was “inactive”. For the same compound, the Activity (Sindbis virus) was “inactive” and the Activity (Punta Toro virus) was “inactive”.
For Nc1nc2c(ncn2CCOC(COCc2ccccc2)CP(=O)(O)O)c(=O)[nH]1 (configuration not stated), the EC50 (Human alphaherpesvirus 3 [2]) was 109 µM, the EC50 (Human alphaherpesvirus 3 [3]) was 94 µM and the EC50 (Human alphaherpesvirus 1 [5]) was over 240 µM. It also gave an EC50 (Human alphaherpesvirus 2) of over 240 µM, an EC50 (Human alphaherpesvirus 1 [6]) of over 240 µM and an EC50 (Human betaherpesvirus 5 [8]) of over 240 µM. The EC50 (Vaccinia virus) was over 240 µM, the MCC at 72 h [12] was over 240 µM and the CC50 (HEL) was over 240 µM. For the same compound, the Activity [9] was “inactive”, the Activity (Coxsackievirus B4) was “inactive” and the Activity [10] was “inactive”. For the same compound, the Activity (Human respirovirus 3) was “inactive”, the Activity [11] was “inactive” and the Activity (Sindbis virus) was “inactive”. For the same compound, the Activity (Punta Toro virus) was “inactive”.
Cc1cn(CCOC(C)CP(=O)(O)O)c(=O)[nH]c1=O (configuration not stated) showed an EC50 (Human alphaherpesvirus 3 [2]) of 47 µM, an EC50 (Human alphaherpesvirus 3 [3]) of 48 µM and an EC50 (Human alphaherpesvirus 1 [5]) of 171 µM. The EC50 (Human alphaherpesvirus 2) was 154 µM, the EC50 (Human alphaherpesvirus 1 [6]) was over 342 µM and the EC50 (Human betaherpesvirus 5 [7]; Human betaherpesvirus 5, AD169) was 188 µM. For the same compound, the EC50 (Human betaherpesvirus 5 [8]) was 248 µM, the EC50 (Vaccinia virus) was over 342 µM and the MCC at 72 h [12] was over 342 µM. For the same compound, the CC50 (HEL) was over 342 µM, the Activity [9] was “inactive” and the Activity (Coxsackievirus B4) was “inactive”. The Activity [10] was “inactive”, the Activity (Human respirovirus 3) was “inactive” and the Activity [11] was “inactive”. For the same compound, the Activity (Sindbis virus) was “inactive” and the Activity (Punta Toro virus) was “inactive”.
